Measured values: ChEMBL document CHEMBL5724801, “EUbOPEN Chemogenomics Library - Multiplex” (2024)
Values joined by “and” are separate entries in the source; they are usually repeats but may differ in a detail not shown here. Identical values can stand only once. Non-standard residues stand in square brackets, D forms with d. Residues, ends and D or L forms follow the SMILES beside them.

Test system: Fibroblast
Assay: Multiplex assay against human fibroblast
Format: toxicity, cell-based
Procedure, shortened: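 At seeding, live cells were stained with Hoechst33342, BioTracker Green Microtubule Cytoskeleton Dye, MitoTracker Red and Annexin V Alexa Fluor 680. After compound addition they were imaged on a CQ1 microscope at 37°C and 5% CO2, and CellPathfinder machine-learning gating sorted them into Hoechst high-intensity objects or normal cells, with normal cells further split into healthy, pyknosed or fragmented nuclei and pyknosed cells into mitotic or apoptotic. Tubulin, mitochondrial-mass and membrane-permeability phenotypes are given as per cents of cells with healthy nuclei.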

[1] = 12 h, 1 µM, compound concentration 1 uM
[2] = 12 h, 10 µM, compound concentration 10 uM
[3] = 24 h, 1 µM, compound concentration 1 uM
[4] = 24 h, 10 µM, compound concentration 10 uM
[5] = 48 h, 1 µM, compound concentration 1 uM
[6] = 48 h, 10 µM, compound concentration 10 uM

SMILES: CC(C)C[C@@H]1NC(=O)[C@@H](C(C)C)NC(=O)[C@@H]2CCCN2C(=O)[C@@H](CC(=O)O)NC(=O)[C@@H](Cc2c[nH]c3ccccc23)NC1=O [BQ-123] (cyclo(L[dW][dD]P[dV]))
- Population Apoptotic (%) [1]: 57% and 21%
- Population Fragmented Nuclei (%) [1]: 18% and 22%
- Population Healthy Nuclei (%) [1]: 68% and 58%
- Population Hoechst High Intensity Objects (%) [1]: 0% and 3%
- Population Membrane Permeable-Phenotype (%) [1]: 1% and 5%
- Population Mitochondria Different-Phenotype (%) [1]: 11% and 2%
- Population Mitotic Cells (%) [1]: 42% and 78%
- Population Normal (%) [1]: 100% and 96%
- Population Pyknosed Nuclei (%) [1]: 13% and 18%
- Population Tubulin-Different-Phenotype (%) [1]: 31%
- Total Cell Count [1]: 105 and 157
- Population Apoptotic (%) [2]: 48% and 33%
- Population Fragmented Nuclei (%) [2]: 15% and 30%
- Population Healthy Nuclei (%) [2]: 65% and 48%
- Population Hoechst High Intensity Objects (%) [2]: 2%
- Population Membrane Permeable-Phenotype (%) [2]: 0% and 4%
- Population Mitochondria Different-Phenotype (%) [2]: 9% and 3%
- Population Mitotic Cells (%) [2]: 52% and 66%
- Population Normal (%) [2]: 97%
- Population Pyknosed Nuclei (%) [2]: 18% and 20%
- Population Tubulin-Different-Phenotype (%) [2]: 33% and 46%
- Total Cell Count [2]: 136 and 134
- Population Apoptotic (%) [3]: 53% and 24%
- Population Fragmented Nuclei (%) [3]: 19% and 23%
- Population Healthy Nuclei (%) [3]: 66% and 57%
- Population Hoechst High Intensity Objects (%) [3]: 1% and 6%
- Population Membrane Permeable-Phenotype (%) [3]: 0% and 3%
- Population Mitochondria Different-Phenotype (%) [3]: 5% and 3%
- Population Mitotic Cells (%) [3]: 46% and 75%
- Population Normal (%) [3]: 98% and 93%
- Population Pyknosed Nuclei (%) [3]: 14% and 18%
- Population Tubulin-Different-Phenotype (%) [3]: 24% and 25%
- Total Cell Count [3]: 107 and 166
- Population Apoptotic (%) [4]: 50% and 29%
- Population Fragmented Nuclei (%) [4]: 19% and 27%
- Population Healthy Nuclei (%) [4]: 64% and 50%
- Population Hoechst High Intensity Objects (%) [4]: 8% and 0%
- Population Membrane Permeable-Phenotype (%) [4]: 1% and 11%
- Population Mitochondria Different-Phenotype (%) [4]: 5% and 3%
- Population Mitotic Cells (%) [4]: 50% and 70%
- Population Normal (%) [4]: 91% and 99%
- Population Pyknosed Nuclei (%) [4]: 15% and 22%
- Population Tubulin-Different-Phenotype (%) [4]: 32% and 50%
- Total Cell Count [4]: 123
- Population Apoptotic (%) [5]: 50% and 52%
- Population Fragmented Nuclei (%) [5]: 18% and 28%
- Population Healthy Nuclei (%) [5]: 70% and 56%
- Population Hoechst High Intensity Objects (%) [5]: 3% and 4%
- Population Membrane Permeable-Phenotype (%) [5]: 0% and 2%
- Population Mitochondria Different-Phenotype (%) [5]: 12% and 4%
- Population Mitotic Cells (%) [5]: 50% and 48%
- Population Normal (%) [5]: 96% and 95%
- Population Pyknosed Nuclei (%) [5]: 11% and 15%
- Population Tubulin-Different-Phenotype (%) [5]: 25% and 39%
- Total Cell Count [5]: 109 and 172
- Population Apoptotic (%) [6]: 70% and 46%
- Population Fragmented Nuclei (%) [6]: 26% and 45%
- Population Healthy Nuclei (%) [6]: 59% and 42%
- Population Hoechst High Intensity Objects (%) [6]: 5% and 6%
- Population Membrane Permeable-Phenotype (%) [6]: 1% and 9%
- Population Mitochondria Different-Phenotype (%) [6]: 5% and 3%
- Population Mitotic Cells (%) [6]: 29% and 53%
- Population Normal (%) [6]: 94% and 93%
- Population Pyknosed Nuclei (%) [6]: 13% and 12%
- Population Tubulin-Different-Phenotype (%) [6]: 38% and 51%
- Total Cell Count [6]: 129 and 130

SMILES: O=c1ccc2ccc(OCCCCN3CCN(c4cccc5sccc45)CC3)cc2[nH]1 [BREXPIPRAZOLE]
- Population Apoptotic (%) [1]: 56% and 48%
- Population Fragmented Nuclei (%) [1]: 17% and 33%
- Population Healthy Nuclei (%) [1]: 62% and 44%
- Population Hoechst High Intensity Objects (%) [1]: 2% and 5%
- Population Membrane Permeable-Phenotype (%) [1]: 0% and 2%
- Population Mitochondria Different-Phenotype (%) [1]: 5% and 15%
- Population Mitotic Cells (%) [1]: 44% and 51%
- Population Normal (%) [1]: 97% and 94%
- Population Pyknosed Nuclei (%) [1]: 20% and 21%
- Population Tubulin-Different-Phenotype (%) [1]: 41% and 73%
- Total Cell Count [1]: 126 and 169
- Population Apoptotic (%) [2]: 68% and 45%
- Population Fragmented Nuclei (%) [2]: 16% and 30%
- Population Healthy Nuclei (%) [2]: 64% and 49%
- Population Hoechst High Intensity Objects (%) [2]: 1% and 11%
- Population Membrane Permeable-Phenotype (%) [2]: 0% and 2%
- Population Mitochondria Different-Phenotype (%) [2]: 39% and 25%
- Population Mitotic Cells (%) [2]: 31% and 54%
- Population Normal (%) [2]: 98% and 88%
- Population Pyknosed Nuclei (%) [2]: 19% and 20%
- Population Tubulin-Different-Phenotype (%) [2]: 83% and 81%
- Total Cell Count [2]: 203 and 243
- Population Apoptotic (%) [3]: 56% and 33%
- Population Fragmented Nuclei (%) [3]: 17% and 32%
- Population Healthy Nuclei (%) [3]: 69% and 52%
- Population Hoechst High Intensity Objects (%) [3]: 1% and 3%
- Population Membrane Permeable-Phenotype (%) [3]: 0% and 2%
- Population Mitochondria Different-Phenotype (%) [3]: 8% and 14%
- Population Mitotic Cells (%) [3]: 43% and 66%
- Population Normal (%) [3]: 98% and 96%
- Population Pyknosed Nuclei (%) [3]: 13% and 14%
- Population Tubulin-Different-Phenotype (%) [3]: 43% and 76%
- Total Cell Count [3]: 122 and 173
- Population Apoptotic (%) [4]: 58% and 65%
- Population Fragmented Nuclei (%) [4]: 13% and 30%
- Population Healthy Nuclei (%) [4]: 54% and 40%
- Population Hoechst High Intensity Objects (%) [4]: 13% and 19%
- Population Membrane Permeable-Phenotype (%) [4]: 0%
- Population Mitochondria Different-Phenotype (%) [4]: 63% and 34%
- Population Mitotic Cells (%) [4]: 41% and 34%
- Population Normal (%) [4]: 86% and 80%
- Population Pyknosed Nuclei (%) [4]: 31% and 28%
- Population Tubulin-Different-Phenotype (%) [4]: 85% and 71%
- Total Cell Count [4]: 218 and 239
- Population Apoptotic (%) [5]: 62% and 60%
- Population Fragmented Nuclei (%) [5]: 24% and 42%
- Population Healthy Nuclei (%) [5]: 62% and 51%
- Population Hoechst High Intensity Objects (%) [5]: 4%
- Population Membrane Permeable-Phenotype (%) [5]: 0% and 1%
- Population Mitochondria Different-Phenotype (%) [5]: 10% and 9%
- Population Mitotic Cells (%) [5]: 37% and 40%
- Population Normal (%) [5]: 95%
- Population Pyknosed Nuclei (%) [5]: 12% and 5%
- Population Tubulin-Different-Phenotype (%) [5]: 52% and 67%
- Total Cell Count [5]: 133 and 175
- Population Apoptotic (%) [6]: 62% and 44%
- Population Fragmented Nuclei (%) [6]: 18% and 30%
- Population Healthy Nuclei (%) [6]: 50% and 43%
- Population Hoechst High Intensity Objects (%) [6]: 34%
- Population Membrane Permeable-Phenotype (%) [6]: 0%
- Population Mitochondria Different-Phenotype (%) [6]: 60% and 20%
- Population Mitotic Cells (%) [6]: 37% and 55%
- Population Normal (%) [6]: 65%
- Population Pyknosed Nuclei (%) [6]: 31% and 26%
- Population Tubulin-Different-Phenotype (%) [6]: 88% and 55%
- Total Cell Count [6]: 208 and 317
